Assays:
Rat [1] = test: concentration in plasma after dosing; settings: 1 h; dosed: Gemfibrozil; 4.29 mg/kg; oral; Male; Sprague-Dawley
Rat [2] = test: concentration in plasma after dosing; settings: 0.25 h; dosed: Gemfibrozil; 50 mg/kg; oral; Male; Sprague-Dawley
Rat [3] = test: concentration in plasma after dosing; settings: 4 h; dosed: 2-Methyltetrahydrofuran; 40 mg/kg; iv; Male; Harlan Sprague Dawley
Rat [4] = test: concentration in plasma after dosing; settings: 7 min; dosed: 2-Methyltetrahydrofuran; 40 mg/kg; iv; Male; Harlan Sprague Dawley
human = test: concentration in expired air after dosing; settings: dosed: trichloroethylene, 100 ppm, inhalation, duration: 4 hr, person
Method in brief: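 A PubMed search, classifier screening and manual review identified published in vivo toxicokinetic studies, which together with two structured collections supplied concentration-versus-time and amount-versus-time points. Points were mostly digitised from plot screenshots with WebPlotDigitizer, otherwise copied from tables. Dose, route, subject details and medium were hand-curated from each paper, and sampling and analytical methods are those of the sources, often unreported.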

Rat [5] = test: concentration in kidney after dosing; settings: 3360 h; dosed: Perfluorooctane Sulfonate; 2 mg/kg; oral; Female; Harlan Sprague Dawley
Rat [6] = test: concentration in plasma after dosing; settings: dosed: Perfluorooctane Sulfonate, 2 mg/kg, iv, Female, Harlan Sprague-Dawley
Rat [7] = test: concentration in kidney after dosing; settings: 3360 h; dosed: Perfluorooctane Sulfonate; 20 mg/kg; oral; Male; Harlan Sprague Dawley
Rat [8] = test: concentration in brain after dosing; settings: 24 h; dosed: Perfluorooctane Sulfonate; 20 mg/kg; oral; Female; F344
Rat [9] = test: concentration in plasma after dosing; settings: 864 h; dosed: Perfluorooctane Sulfonate; 2 mg/kg; oral; Female; Harlan Sprague Dawley
Rat [10] = test: concentration in liver after dosing; settings: 24 h; dosed: Perfluorooctane Sulfonate; 2 mg/kg; oral; Female; Harlan Sprague Dawley
Rat [11] = test: concentration in liver after dosing; settings: 1848 h; dosed: Perfluorooctane Sulfonate; 20 mg/kg; oral; Female; F344
Rat [12] = test: concentration in kidney after dosing; settings: 864 h; dosed: Perfluorooctane Sulfonate; 2 mg/kg; oral; Female; Harlan Sprague Dawley
Rat [13] = test: concentration in liver after dosing; settings: 1848 h; dosed: Perfluorooctane Sulfonate; 2 mg/kg; oral; Female; Harlan Sprague Dawley
Rat [14] = test: concentration in brain after dosing; settings: 864 h; dosed: Perfluorooctane Sulfonate; 20 mg/kg; oral; Female; F344
Rat [15] = test: concentration in liver after dosing; settings: 864 h; dosed: Perfluorooctane Sulfonate; 20 mg/kg; oral; Female; F344
Rat [16] = test: concentration in kidney after dosing; settings: 6 h; dosed: Perfluorooctane Sulfonate; 2 mg/kg; oral; Female; Harlan Sprague Dawley
Rat [17] = test: concentration in liver after dosing; settings: 864 h; dosed: Perfluorooctane Sulfonate; 2 mg/kg; oral; Female; Harlan Sprague Dawley
Rat [18] = test: concentration in plasma after dosing; settings: dosed: Perfluorooctane Sulfonate, 2 mg/kg, iv, Female, F344
Rat [19] = test: concentration in brain after dosing; settings: 0.5 h; dosed: Perfluorohexanoic Acid; 80 mg/kg; oral; Female; Harlan Sprague Dawley
Rat [20] = test: concentration in kidney after dosing; settings: 0.5 h; dosed: Perfluorohexanoic Acid; 80 mg/kg; oral; Male; Harlan Sprague Dawley
Rat [21] = test: concentration in plasma after dosing; settings: 0.5 h; dosed: Perfluorohexanoic Acid; 40 mg/kg; iv; Male; F344
Rat [22] = test: concentration in liver after dosing; settings: 1 h; dosed: Perfluorohexanoic Acid; 80 mg/kg; oral; Female; Harlan Sprague Dawley
Rat [23] = test: concentration in plasma after dosing; settings: dosed: Perfluorohexanoic Acid, 40 mg/kg, iv, Male, F344
Rat [24] = test: concentration in plasma after dosing; settings: 1 h; dosed: Perfluorohexanoic Acid; 40 mg/kg; iv; Male; F344
Rat [25] = test: concentration in kidney after dosing; settings: 0.5 h; dosed: Perfluorohexanoic Acid; 80 mg/kg; oral; Female; Harlan Sprague Dawley
Rat [26] = test: concentration in liver after dosing; settings: 12 h; dosed: Fluorotelomer alcohol 8+2; 24 mg/kg; oral; Male; Harlan Sprague Dawley
Rat [27] = test: concentration in plasma after dosing; settings: dosed: 678-39-7, 12 mg/kg, iv, Male, F344
Rat [28] = test: concentration in kidney after dosing; settings: 1 h; dosed: Fluorotelomer alcohol 8+2; 80 mg/kg; oral; Female; Harlan Sprague Dawley
Rat [29] = test: concentration in liver after dosing; settings: 6 h; dosed: Fluorotelomer alcohol 8+2; 24 mg/kg; oral; Male; Harlan Sprague Dawley
Rat [30] = test: concentration in kidney after dosing; settings: 12 h; dosed: Fluorotelomer alcohol 8+2; 80 mg/kg; oral; Female; Harlan Sprague Dawley
Rat [31] = test: concentration in plasma after dosing; settings: dosed: Fluorotelomer alcohol 8+2, 12 mg/kg, oral, Male, Harlan Sprague Dawley
Rat [32] = test: concentration in brain after dosing; settings: 12 h; dosed: Fluorotelomer alcohol 8+2; 24 mg/kg; oral; Male; Harlan Sprague Dawley
Rat [33] = test: concentration in plasma after dosing; settings: dosed: 678-39-7, 12 mg/kg, iv, Male, F344; remark: listed apart in the source
Rat [34] = test: concentration in plasma after dosing; settings: dosed: 678-39-7, 12 mg/kg, iv, Male, F344; remark: listed apart in the source
Rat [35] = test: concentration in liver after dosing; settings: 1 h; dosed: Fluorotelomer alcohol 8+2; 24 mg/kg; oral; Male; Harlan Sprague Dawley

Cc1ccc(C)c(OCCCC(C)(C)C(=O)O)c1 [Gemfibrozil]
Settings | concentration in plasma [ng/mL]
Rat [1] | 142
Rat [2] | 14400

CC1CCCO1 (centres undefined) [2-Methyltetrahydrofuran]
Settings | concentration in plasma [ng/mL]
Rat [3] | 1880
Rat [4] | 53800

ClC=C(Cl)Cl [trichloroethylene]
human
Settings | concentration in expired air [ppm]
0.2505 h | 6.43
0.4903 h | 4.4
1.01 h | 2.66
2.009 h | 1.42
4.008 h | 1.29
5.993 h | 1.15
8.005 h | 0.514
10.04 h | 0.377
11.99 h | 0.34
13.99 h | 0.738
86 s | 24.7

O=S(=O)([O-])C(F)(F)C(F)(F)C(F)(F)C(F)(F)C(F)(F)C(F)(F)C(F)(F)C(F)(F)F [Perfluorooctane Sulfonate]
Settings | concentration in brain [ng/g] | concentration in kidney [ng/g] | concentration in liver [ng/g] | concentration in plasma [ng/mL]
Rat [5] | – | 1110 | – | –
Rat [7] | – | 4960 | – | –
Rat [8] | 7400 | – | – | –
Rat [9] | – | – | – | 1490
Rat [10] | – | – | 22900 | –
Rat [11] | – | – | 55400 | –
Rat [12] | – | 3490 | – | –
Rat [13] | – | – | 12000 | –
Rat [14] | 2730 | – | – | –
Rat [15] | – | – | 77100 | –
Rat [16] | – | 3800 | – | –
Rat [17] | – | – | 11100 | –

concentration in plasma [ng/mL]
Settings | 5 min | 24 h | 192 h | 1704 h
Rat [6] | 5920 | 5370 | – | –
Rat [18] | 5590 | – | 4170 | 940

O=C(O)C(F)(F)C(F)(F)C(F)(F)C(F)(F)C(F)(F)F [Perfluorohexanoic Acid]
Settings | concentration in brain [ng/g] | concentration in kidney [ng/g] | concentration in liver [ng/g] | concentration in plasma [ng/mL]
Rat [19] | 1270 | – | – | –
Rat [20] | – | 99400 | – | –
Rat [21] | – | – | – | 8680
Rat [22] | – | – | 39700 | –
Rat [24] | – | – | – | 3100
Rat [25] | – | 46000 | – | –

Rat [23]
Settings | concentration in plasma [ng/mL]
0.5 h | 23200
12 h | 120

O=C(O)CCC(F)(F)C(F)(F)C(F)(F)C(F)(F)C(F)(F)C(F)(F)C(F)(F)F [Fluorotelomer acid 7+3]
Settings | concentration in brain [ng/g] | concentration in kidney [ng/g] | concentration in liver [ng/g]
Rat [26] | – | – | 1400
Rat [28] | – | 762 | –
Rat [29] | – | – | 1500
Rat [30] | – | 3110 | –
Rat [32] | 129 | – | –
Rat [35] | – | – | 588

Settings | concentration in plasma [ng/mL]
Rat [27], 1 h | 502
Rat [27], 6 h | 706
Rat [31], 0.5 h | 116
Rat [31], 9 h | 264
Rat [33], 0.25 h | 37
Rat [33], 24 h | 183
Rat [34], 0.75 h | 334
Rat [34], 12 h | 90

Source: EPA's CvTdb concentration-time database
